Laboratory results reported in ChEMBL document CHEMBL4359913, “Identification and characterization of benzo[d]oxazol-2(3H)-one derivatives as the first potent and selective small-molecule inhibitors of chromodomain protein CDYL” (Eur J Med Chem, 2019).
Activity calls are given as the source filed them. No cut-off for these calls is given here.

Assays:
[1] = molecular target: T1, Chromodomain Y-like protein (Homo sapiens) (UniProt Q9Y232); assay: Inhibition of CDYL in human SH-SY5Y cells assessed as decrease in enrichment of H3K27me3 at BDNF promoter site at 150 uM incubated for 24 hrs by ChIP-qPCR analysis; format: cell-based
T1 sequence (whole entry): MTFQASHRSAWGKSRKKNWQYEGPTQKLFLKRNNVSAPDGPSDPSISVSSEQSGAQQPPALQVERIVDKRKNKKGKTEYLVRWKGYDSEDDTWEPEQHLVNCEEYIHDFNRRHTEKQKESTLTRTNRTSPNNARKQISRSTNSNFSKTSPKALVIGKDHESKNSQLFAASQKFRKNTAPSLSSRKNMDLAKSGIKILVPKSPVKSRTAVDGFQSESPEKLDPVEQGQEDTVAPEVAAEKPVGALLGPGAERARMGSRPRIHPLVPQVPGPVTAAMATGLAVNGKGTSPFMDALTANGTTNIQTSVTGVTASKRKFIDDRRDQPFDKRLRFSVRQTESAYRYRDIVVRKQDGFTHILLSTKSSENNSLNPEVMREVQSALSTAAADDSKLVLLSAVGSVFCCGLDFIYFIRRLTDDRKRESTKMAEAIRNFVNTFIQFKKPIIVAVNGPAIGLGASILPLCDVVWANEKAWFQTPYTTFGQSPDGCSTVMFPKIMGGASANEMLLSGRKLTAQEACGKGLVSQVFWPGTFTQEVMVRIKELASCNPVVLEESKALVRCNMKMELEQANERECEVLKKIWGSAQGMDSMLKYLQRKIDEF
In short: (§1)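 About 1×10^7 SH-SY5Y cells given 150 µM compound or DMSO for 24 h, fixed in 1% formaldehyde for 10 min. Chromatin immunoprecipitated overnight-style (12 h, 4 °C) with CDYL or H3K27me3 antibody, captured on Protein A/G beads, washed, decrosslinked at 65 °C. Promoter DNA quantified by qPCR, mean ± S.E.M. of triplicate experiments, Student's t-test.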

[2] = molecular target: T2, Chromodomain Y-like protein (Mus musculus) (UniProt Q9WTK2); assay: Inhibition of CDYL in C57BL/6 mouse cortical neurons as increase in VGF mRNA expression at 150 uM incubated for 24 hrs by RT-qPCR analysis
T2 sequence (whole entry): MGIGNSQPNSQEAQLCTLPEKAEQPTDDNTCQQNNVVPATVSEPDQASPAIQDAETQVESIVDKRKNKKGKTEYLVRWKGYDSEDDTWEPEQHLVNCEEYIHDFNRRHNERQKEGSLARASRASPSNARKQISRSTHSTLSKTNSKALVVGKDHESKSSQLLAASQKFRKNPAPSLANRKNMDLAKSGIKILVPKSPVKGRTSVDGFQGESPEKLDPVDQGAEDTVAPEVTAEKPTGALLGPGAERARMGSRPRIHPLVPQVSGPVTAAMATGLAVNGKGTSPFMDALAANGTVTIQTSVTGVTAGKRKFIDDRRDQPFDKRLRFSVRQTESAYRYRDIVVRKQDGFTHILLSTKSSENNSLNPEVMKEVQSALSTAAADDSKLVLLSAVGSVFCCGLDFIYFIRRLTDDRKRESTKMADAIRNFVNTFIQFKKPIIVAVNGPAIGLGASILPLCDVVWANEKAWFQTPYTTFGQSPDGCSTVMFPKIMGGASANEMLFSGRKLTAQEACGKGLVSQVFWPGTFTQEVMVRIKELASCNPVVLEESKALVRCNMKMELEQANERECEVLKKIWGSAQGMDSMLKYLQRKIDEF
In short: (§2)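 Mouse cortical or hippocampal neurons, dissociated with trypsin and kept in Neurobasal/B27, treated with 150 µM compound for 24 h. mRNA measured by SYBR green RT-qPCR with the 2^-ΔΔCt method, GAPDH as reference, relative to DMSO. Mean ± S.E.M. of triplicate experiments, Student's t-test.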

[3] = molecular target: T1, Chromodomain Y-like protein (Homo sapiens); assay: Inhibition of CDYL in human SH-SY5Y cells assessed as decrease in enrichment of CDYL at MYT1 promoter site at 150 uM incubated for 24 hrs by ChIP-qPCR analysis; format: cell-based; in short: as §1
[4] = molecular target: T1, Chromodomain Y-like protein (Homo sapiens); assay: Binding affinity to CDYL in human SH-SY5Y cells assessed as increase in protein thermal stability at 150 uM incubated for 10 mins at room temperature followed by exposure to 40 to 67 degC for 4 mins followed by cooling for 3 mins at room temperature by CETSA; format: cell-based
In short: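 SH-SY5Y cells freeze-thawed three times in liquid nitrogen, lysate diluted with PBS, given 150 µM compound or DMSO for 10 min at room temperature. Aliquots heated at 40–67 °C for 4 min, cooled 3 min, spun at 13,000 g for 10 min at 4 °C. CDYL in the supernatant read by SDS-PAGE and Western blot, bands quantified by densitometry.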

[5] = molecular target: T1, Chromodomain Y-like protein (Homo sapiens); assay: Inhibition of CDYL in human SH-SY5Y cells assessed as increase in MYT1 mRNA expression incubated for 24 hrs by RT-qPCR analysis; format: cell-based
In short: (§3)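 SH-SY5Y or HEK-293T cells grown in DMEM with 10% FBS and treated with compound for 24 h. mRNA quantified by SYBR green RT-qPCR after DNase treatment, 2^-ΔΔCt method with GAPDH as reference, relative to DMSO. Mean ± S.E.M. of triplicate experiments, Student's t-test.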

[6] = molecular target: T2, Chromodomain Y-like protein (Mus musculus); assay: Inhibition of CDYL in C57BL/6 mouse cortical neurons as increase in MYT1 mRNA expression at 150 uM incubated for 24 hrs by RT-qPCR analysis; in short: as §2
[7] = molecular target: T3, Chromodomain Y-like protein (Homo sapiens, UniProt Q9Y232); assay: Binding affinity to recombinant human N-terminal GST-tagged CDYL (1 to 60 residues) expressed in Escherichia coli […] by SPR analysis
T3 sequence (Q9Y232 whole entry): T1 sequence (whole entry)
In short: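 GST-tagged chromodomain expressed in E. coli BL21 with 0.2 mM IPTG at 28 °C for 6 h. Purified on GSTrap, tag removed with PreScission protease. Amine-coupled to CM5 chip at pH 4.0–4.5 (5000–10000 RU). Compound run as a 1.5- or 2-fold series from 100 µM in PBSP with 5% DMSO, 25 °C, 30 µL/min, 60 s association and 60 s dissociation.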

[8] = molecular target: T2, Chromodomain Y-like protein (Mus musculus); assay: Inhibition of CDYL in C57BL/6 mouse cortical neurons as increase in BDNF mRNA expression at 150 uM incubated for 24 hrs by RT-qPCR analysis; in short: as §2
[9] = molecular target: T1, Chromodomain Y-like protein (Homo sapiens); assay: Inhibition of CDYL in human SH-SY5Y cells assessed as increase in BDNF mRNA expression incubated for 24 hrs by RT-qPCR analysis; format: cell-based; in short: as §3
[10] = molecular target: T2, Chromodomain Y-like protein (Mus musculus); assay: Inhibition of CDYL in C57BL/6 mouse hippocampal neurons as increase in MYT1 mRNA expression at 150 uM incubated for 24 hrs by RT-qPCR analysis; in short: as §2
[11] = molecular target: T2, Chromodomain Y-like protein (Mus musculus); assay: Inhibition of CDYL in C57BL/6 mouse hippocampal neurons as increase in VGF mRNA expression at 150 uM incubated for 24 hrs by RT-qPCR analysis; in short: as §2
[12] = molecular target: T2, Chromodomain Y-like protein (Mus musculus); assay: Inhibition of CDYL in C57BL/6 mouse hippocampal neurons as increase in BDNF mRNA expression at 150 uM incubated for 24 hrs by RT-qPCR analysis; in short: as §2

With `O=C(Cn1c(=O)oc2ccccc21)N1CCC(N2CCCC2)CC1` the inhibition [1] was “Active”, the Activity [2] was “Active” and the inhibition [3] was “Active”. The Activity [4] was “Active”, the Activity [5] was “Dose-dependent effect” and the Activity [6] was “Active”. For the same compound, the Kd [7] was 0.5 µM, the Activity [8] was “Active” and the Activity [9] was “Dose-dependent effect”. For the same compound, the Activity [10] was “Active”, the Activity [11] was “Active” and the Activity [12] was “Active”.
